# Source: paper PMC9326885 (Journal of Food and Drug Analysis, 2017)
# Counter-ions that a name gives are not always drawn. Marks after values point to notes of the source that are not given here.
# Tests used:
# [1] = Effect of intravenous IS on the elimination of intravenous PSP in rats; format: in vivo, rat; details: for AUC(0-t) / clearance / MRT: male, Sprague-Dawley, rat, serum, iv, 5 mg/kg, mean ± S.E., n = 6; for AUC(0-t): AUC0-1440, area under concentration-time curve to 1440 min; for clearance: Cl, the clearance; for MRT: the mean residence time
# How it was run: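 Male Sprague–Dawley rats (370–420 g), fasted 12 h, received IV PSP 5.0 mg/kg with or without IV IS 10.0 mg/kg in a crossover design with a 1-week washout. Blood was drawn at 30–1440 min and serum was deproteinized with methanol and basified with NaOH. Absorbance was read at 560 nm (calibration 0.39–12.5 μg/mL). Noncompartmental analysis; paired t-test.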
# [2] = by OATs- and MRPs-mediated transports; cited from earlier work
# [3] = Effect of oral indican on the pharmacokinetics of oral MTX in rats; format: in vivo, rat; details: mean ± S.E., n = 5; for MRT: male, Sprague-Dawley, rat, serum, po, the mean residence time
# How it was run: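 Male Sprague–Dawley rats (330–400 g), fasted 12 h, were given oral MTX 5.0 mg/kg alone or with oral indican 20.0 or 40.0 mg/kg in a parallel design. Serum MTX was measured by fluorescence polarization immunoassay (calibrated 0–1.0 μmol/L, LLOQ 0.01 μmol/L). Noncompartmental analysis: Cmax observed, AUC by trapezoidal rule to last point. Groups compared by one-way ANOVA with Scheffe's test.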
# [4] = intravenous bolus of PSP 5.0 mg/kg alone
# [5] = intravenous bolus of PSP 5.0 mg/kg with intravenous bolus of IS 10.0 mg/kg
structure (smiles),measurement,setting,value
"O=S(=O)(O)Oc1c[nH]c2ccccc12 [IS, indoxyl sulfate]",Effect on the elimination of PSP (serum profiles),[1]; intravenous IS 10.0 mg/kg with intravenous PSP 5.0 mg/kg,inhibited
"CN(Cc1cnc2nc(N)nc(N)c2n1)c1ccc(C(=O)N[C@@H](CCC(=O)O)C(=O)O)cc1 [MTX, Methotrexate]",Fraction of MTX excreted via urine,[2],More than 80%
same,MRT,"[3]; 5 mg/kg, oral MTX 5.0 mg/kg alone",5.26 h
same,MRT,[3]; oral MTX 5.0 mg/kg coadministered with indican 20.0 mg/kg,17 h
same,MRT,[3]; oral MTX 5.0 mg/kg coadministered with indican 40.0 mg/kg,16 h
same,"AUC0-2880, area under concentration-time curve to 2880 min",[3]; oral MTX 5.0 mg/kg alone,63.6 ± 6.9^a μmole•min/L
"O=S1(=O)OC(c2ccc(O)cc2)(c2ccc(O)cc2)c2ccccc21 [PSP, phenolsulfonphthalein]",AUC(0-t),[1]; [4],21300 ng·h/mL
same,AUC(0-t),[1]; [5],64700 ng·h/mL
same,clearance,[1]; [4],3.1 ± 0.4 mL/min/kg
same,clearance,[1]; [5],1 ± 0.3 mL/min/kg
same,MRT,[1]; [4],6.67 h
same,MRT,[1]; [5],9.54 h
